Data published in ChEMBL document CHEMBL4270628, “Design, synthesis, and evaluation of cystargolide-based β-lactones as potent proteasome inhibitors” (Eur J Med Chem, 2018).
Activity calls are given as the source filed them. The rule behind the calls is not given here.

Legend:
[1] = target: T1, Proteasome Macropain subunit MB1 (Homo sapiens, UniProt P28074); experiment: Inhibition of 20S proteasome beta5 subunit in human Jurkat cell lysate using Suc-LLVY-AMC as substrate pretreated for 30 mins followed by substrate addition and measured after 60 mins by fluorescence assay
T1 sequence (P28074 whole entry): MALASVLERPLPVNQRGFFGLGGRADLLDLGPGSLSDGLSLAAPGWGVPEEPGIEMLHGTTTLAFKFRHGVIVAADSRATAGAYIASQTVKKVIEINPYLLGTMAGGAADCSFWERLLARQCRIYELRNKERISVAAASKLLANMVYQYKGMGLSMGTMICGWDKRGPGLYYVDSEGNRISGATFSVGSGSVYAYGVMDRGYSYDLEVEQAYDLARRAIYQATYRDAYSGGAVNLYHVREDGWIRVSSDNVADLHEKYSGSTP
Method in brief: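 Lysate was preincubated with compound 30 min at 37 °C. 100 μM substrate solution was added: Suc-LLVY-AMC for β5, Suc-RLR-AMC for β2. IC50 by nonlinear regression, ±SD.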

[2] = tested on: MCF7; experiment: Cytotoxicity against human MCF7 cells after 48 hrs by MTT assay; type: functional, cell-based; settings: MCF7, 48 h
Method in brief: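 MCF7 cells plated at 4*10⁴ cells/mL and left overnight to adhere, then exposed to a concentration series for 48 h, with DMSO vehicle, untreated cells, and 100 μM phenylarsine oxide as controls. MTT (5 mg/mL stock in PBS) was added for 2 h at 37 °C. Formazan was dissolved in DMSO and OD read at 490 nm. The best three of quadruplicate wells were used; IC50 from nonlinear regression on normalized data, ±SD.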

[3] = tested on: MDA-MB-231; experiment: Cytotoxicity against human MDA-MB-231 cells after 48 hrs by MTT assay; type: functional, cell-based; settings: MDA-MB-231, 48 h
Method in brief: (§1)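 MTT viability after 48 h exposure to a concentration series; MDA-MB-231 seeded at 4*10⁴ cells/mL and adhered overnight, RPMI 8226 at 4*10⁵ cells/mL and dosed immediately. MTT (5 mg/mL in PBS) added, 2 h at 37 °C; formazan dissolved in DMSO (MDA-MB-231) or DMF/SDS pH<4 (RPMI 8226); OD 490 nm.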

[4] = tested on: RPMI-8226; experiment: Cytotoxicity against human RPMI8226 cells after 48 hrs by MTT assay; type: functional, cell-based; settings: RPMI-8226, 48 h; method in brief: as §1
[5] = target: T2, Proteasome Macropain subunit MB1 (Homo sapiens) (UniProt P28074); experiment: Inhibition of 20S proteasome beta5 subunit in human MCF7 cells using Suc-LLVY-AMC as substrate pretreated for 1 hr followed by compound washout and cell lysis prior to substrate addition measured after 1 hr by fluorescence assay; type: cell-based
T2 sequence (whole entry): T1 sequence (P28074 whole entry)
Method in brief: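 Adherent MCF7 (500,000 cells/mL, overnight, ~100% confluent) dosed 1 h at 37 °C, 5% CO₂; washed twice with PBS, lysed in HEPES/Triton buffer on ice 1 h; 15 min at 37 °C, then 100 μM Suc-LLVY-AMC 1 h at 37 °C; ex 360/em 480 nm. IC50 from best three of four biological replicates per concentration.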

SMILES	IC50 [1]	IC50 [2]	IC50 [3]	IC50 [4]	inhibition [5]
CC[C@H](C)[C@@H]1C(=O)O[C@H]1C(=O)N[C@@H](Cc1ccccc1)C(=O)N[C@@H](Cc1ccccc1)C(=O)OCc1ccccc1	11.6 nM	6250 nM	5210 nM	1180 nM	
CC[C@H](C)[C@@H]1C(=O)O[C@H]1C(=O)N[C@H](C(=O)N[C@@H](CC(C)C)C(=O)OCc1ccccc1)C(C)C	7.7 nM	332 nM	219 nM	286 nM	Active
CC[C@H](C)[C@@H]1C(=O)O[C@H]1C(=O)N[C@H](C(=O)N[C@H](C(=O)OCc1ccc(OC)cc1)C(C)C)C(C)C	10.2 nM	854 nM	280 nM	114 nM	
CC[C@H](C)[C@@H]1C(=O)O[C@H]1C(=O)N[C@H](C(=O)N[C@H](C(=O)OC)C(C)C)C(C)C	15.9 nM	427 nM	312 nM	268 nM	
CC[C@H](C)[C@@H]1C(=O)O[C@H]1C(=O)N[C@H](C(=O)N[C@@H](Cc1ccccc1)C(=O)OCc1ccccc1)C(C)C	5.7 nM	2750 nM	3350 nM	1100 nM	
CC[C@H](C)[C@@H]1C(=O)O[C@H]1C(=O)NCC(=O)N[C@H](C(=O)OCc1ccccc1)C(C)C	2.7 nM	2080 nM	678 nM	762 nM	Active
CC[C@H](C)[C@@H]1C(=O)O[C@H]1C(=O)N[C@@H](Cc1ccccc1)C(=O)N[C@H](C(=O)OCc1ccccc1)C(C)C	7.8 nM	6940 nM	3760 nM	2610 nM	Active
CC[C@H](C)[C@@H]1C(=O)O[C@H]1C(=O)N[C@H](C(=O)N[C@H](C(=O)OCC1CCCCC1)C(C)C)C(C)C	18.7 nM	4620 nM	3220 nM	303 nM	
CC[C@H](C)[C@@H]1C(=O)O[C@H]1C(=O)N[C@H](C(=O)N[C@H](C(=O)OCc1ccccc1)C(C)(C)C)C(C)(C)C	35.9 nM	1900 nM	673 nM	1220 nM	
CC(C)[C@H](NC(=O)[C@@H]1OC(=O)[C@H]1C1CC1)C(=O)N[C@H](C(=O)OCc1ccccc1)C(C)C	7.6 nM	> 100000 nM	> 100000 nM	73900 nM	inactive
CC(C)[C@H](NC(=O)[C@@H]1OC(=O)[C@H]1C1CCC1)C(=O)N[C@H](C(=O)OCc1ccccc1)C(C)C	13.2 nM	> 50000 nM	> 50000 nM	37200 nM	inactive
CC[C@H](C)[C@@H]1C(=O)O[C@H]1C(=O)N[C@H](C(=O)N[C@H](C(=O)OCc1ccc(Cl)cc1)C(C)C)C(C)C	8.2 nM	918 nM	312 nM	85 nM	
CC[C@H](C)[C@@H]1C(=O)O[C@H]1C(=O)N[C@H](C(=O)N[C@H](C(=O)OCc1ccccc1)C(C)(C)C)C(C)C	9.8 nM	1140 nM	1910 nM	1750 nM	inactive
CC[C@H](C)[C@@H]1C(=O)O[C@H]1C(=O)N[C@@H](COCc1ccccc1)C(=O)N[C@H](C(=O)OCc1ccccc1)C(C)C	7.7 nM	3450 nM	2860 nM	1710 nM	Active
CC(C)C[C@@H]1C(=O)O[C@H]1C(=O)N[C@H](C(=O)N[C@H](C(=O)OCc1ccccc1)C(C)C)C(C)C	19.7 nM	55300 nM	30300 nM	33500 nM	inactive
C=CCCOC(=O)[C@@H](NC(=O)[C@@H](NC(=O)[C@@H]1OC(=O)[C@H]1[C@@H](C)CC)C(C)C)C(C)C	6.6 nM	523 nM	341 nM	272 nM	
CC[C@H](C)[C@@H]1C(=O)O[C@H]1C(=O)N[C@H](C(=O)N[C@H](C(=O)OCC(C)C)C(C)C)C(C)C	8.8 nM	664 nM	317 nM	95 nM	
